Data reported in ChEMBL document CHEMBL3797173, “Synthesis, anticancer activity, and SAR analyses of compounds containing the 5:7-fused 4,6,8-triaminoimidazo[4,5-e][1,3]diazepine ring system” (Bioorg Med Chem, 2016).

How the values were obtained:
[1] = system: A549; experiment: Anticancer activity against human A549 cells incubated for 72 hrs by WST1 assay; assay type: functional, cell-based
Summary of the method: (§1)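 Cells (0.5–1.7x10³ per well) seeded in RPMI + 10% FBS the day before dosing. Endpoint: WST-1 reagent added, 4 h further incubation at 37 °C, 5% CO₂, then absorbance read at 450–690 nm. IC50 derived from these readouts.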

[2] = Anticancer activity against human H460 cells incubated for 72 hrs by WST1 assay; assay type: functional, cell-based, NCI-H460; summary of the method: as §1
[3] = system: MCF7; experiment: Anticancer activity against human MCF7 cells incubated for 72 hrs by WST1 assay; assay type: functional, cell-based; summary of the method: as §1
[4] = Anticancer activity against human OVCAR3 cells incubated for 72 hrs by WST1 assay; assay type: functional, cell-based, OVCAR-3; summary of the method: as §1
[5] = Anticancer activity against human PC3 cells incubated for 72 hrs by WST1 assay; assay type: functional, cell-based, PC-3; summary of the method: as §1
[6] = system: MDA-MB-231; experiment: Anticancer activity against human MDA-MB-231 cells incubated for 72 hrs by WST1 assay; assay type: functional, cell-based; summary of the method: as §1
[7] = Homo sapiens, A549, 72 h, read-out: IC50
[8] = Homo sapiens, NCI-H460, 72 h, read-out: IC50
[9] = Homo sapiens, MCF7, 72 h, read-out: IC50
[10] = Homo sapiens, OVCAR-3, 72 h, read-out: IC50
[11] = Homo sapiens, PC-3, 72 h, read-out: IC50
[12] = Homo sapiens, MDA-MB-231, 72 h, read-out: IC50

Compound	IC50 [1, 7] [µM]	IC50 [3, 9] [µM]	IC50 [6, 12] [µM]	IC50 ([6]; mda-mb-231)	IC50 ([1]; a549)	IC50 ([3]; mcf7)	IC50 [2, 8] [µM]	IC50 [4, 10] [µM]	IC50 [5, 11] [µM]	IC50 ([4]; ovcar-3)	IC50 ([2]; nci-h460)	IC50 ([5]; pc-3)
CC/N=c1\nc(N)c2nc[nH]c2c(N)n1	38	> 100		Not Active			22		> 100	Not Active		
CCCCCCCC/N=c1\nc(N)c2ncn(Cc3ccc(OC)cc3)c2c(N)n1	5.7	3.8	2.55				4.2	3.75	5.9			
CCCCCCCCCCCCCCCCCC/N=c1\nc(N)c2ncn(Cc3ccccc3)c2c(N)n1	5.3	8.3	5.4				5.4	4.95	5.45			
CCCCCCCCCCCCCCCCCC/N=c1\nc(N)c2nc[nH]c2c(N)n1	1.85	3.53	1.43				1.75	3.1	2.61			
CCCCCCCC/N=c1\nc(N)c2nc[nH]c2c(N)n1				Not Active	Not Active	Not Active				Not Active	Not Active	Not Active

More lines, main results first:

IC50 [1, 7] [µM]	IC50 [3, 9] [µM]	IC50 [6, 12] [µM]	IC50 ([6]; mda-mb-231)	IC50 ([1]; a549)	IC50 ([3]; mcf7)	Compound	IC50 [2, 8] [µM]	IC50 [4, 10] [µM]	IC50 [5, 11] [µM]	IC50 ([4]; ovcar-3)	IC50 ([2]; nci-h460)	IC50 ([5]; pc-3)
4.25	4.1	5.85				CCCCCCCCCCCCCC/N=c1\nc(N)c2ncn(Cc3ccccc3)c2c(N)n1	6.75	5.5	4.2			
3.83	4.55	4.75				CCCCCCCC/N=c1\nc(N)c2ncn(Cc3ccccc3)c2c(N)n1	7.45	4.98	5.93			
15.3	8.8	16.6				Nc1n/c(=N\CCCCc2ccccc2)nc(N)c2c1ncn2Cc1ccccc1	18.8	37.3	> 75			
1.8	1.4	2.05				CCCCCCCCCC/N=c1\nc(N)c2ncn(Cc3ccccc3)c2c(N)n1	3.2	3.95	5.15			
5.9	3	3.6				CCCCCCCC/N=c1\nc(N)c2ncn(Cc3ccc(F)cc3)c2c(N)n1	4.7	4.3	3.8			
20.4	10.4	17.9				Nc1n/c(=N\CCc2ccccc2)nc(N)c2c1ncn2Cc1ccccc1	36.6	31.7	13.1			
